# Source: ChEMBL document CHEMBL1255324, “Absence of amphotericin B-tolerant persister cells in biofilms of some Candida species” (2008)
# Activity calls are given as the source filed them. The calls are words filed in the database; no cut-off is given here.
# Columns and labels:
# Candida albicans [1] = assay: Antifungal activity against Candida albicans GDH 2346 exponential phase planktonic cell assessed as cell killing at 5 ug/ml after 24 hrs; type: functional, organism-based
# Procedure, shortened: (§1)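 Planktonic cells grown at 37°C with shaking in YNB/50 mM glucose. Exponential phase was 8 h for C. krusei, C. albicans and C. tropicalis, 11 h for C. parapsilosis and 18 h for C. glabrata; stationary phase was 48 h. Washed cells at ~10^7 cells ml−1 got amphotericin B (5–100 μg ml−1) in MOPS-buffered (pH 7) YNB glucose, 24 h at 37°C. Viable counts by plating. Two experiments in duplicate.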
# Candida albicans [2] = assay: Antifungal activity against Candida albicans GDH 2346 Biofilm assessed as resistant isolate at 100 ug/ml after 24 hrs; type: functional
# Procedure, shortened: (§2)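 Biofilms formed on 0.8 cm PVC discs. Standardized YNB/50 mM glucose-grown cells (OD520 0.8) adhered 1 h at 37°C, then grew 48 h at 37°C. Mature biofilms were exposed 24 h at 37°C to amphotericin B 5–100 μg ml−1 in YNB glucose buffered to pH 7 with 0.165 M MOPS; drug-free controls. Cells were scraped and vortexed off, washed in PBS, then viable counts were made by serial dilution and plating on YNB/200 mM glucose agar. Two independent experiments, each in duplicate.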
# Candida albicans [3] = assay: Antifungal activity against Candida albicans GDH 2346; type: functional
# Candida albicans [4] = assay: Antifungal activity against Candida albicans SC5314 biofilm persisters at 100 ug/ml after 24 hrs; type: functional, organism-based
# Procedure, shortened: (§3)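 PVC discs (0.8 cm) seeded with washed YNB/50 mM glucose-grown cells (OD520 0.8), adhered 1 h at 37°C, washed, and grown 48 h at 37°C in medium. Biofilms exposed 24 h at 37°C to amphotericin B (5–100 μg ml−1) in YNB glucose buffered to pH 7 with 0.165 M MOPS; drug-free controls. Cells scraped, vortexed, PBS-washed, viable counts on YNB/200 mM glucose agar. Two experiments in duplicate.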
# Candida albicans [5] = assay: Antifungal activity against Candida albicans SC5314 biofilm assessed as cell killing at 100 ug/ml after 24 hrs; type: functional, organism-based; procedure, shortened: as §3
# Nakaseomyces glabratus = assay: Antifungal activity against Candida glabrata AAHB 12 exponential-phase planktonic cell assessed as cell killing at 5 ug/ml after 24 hrs; type: functional, organism-based; procedure, shortened: as §1
# Candida tropicalis [6] = assay: Antifungal activity against Candida tropicalis AAHB 73 exponential-phase planktonic cell assessed as cell killing at 5 ug/ml after 24 hrs; type: functional, organism-based; procedure, shortened: as §1
# Pichia kudriavzevii [7] = assay: Antifungal activity against Candida krusei Glasgow exponential-phase planktonic cell assessed as cell killing at 5 ug/ml after 24 hrs; type: functional, organism-based; procedure, shortened: as §1
# Candida parapsilosis [8] = assay: Antifungal activity against Candida parapsilosis AAHB 4479 exponential-phase planktonic cell assessed as cell killing after 24 hrs; type: functional, organism-based; procedure, shortened: as §1
# Candida tropicalis [9] = assay: Antifungal activity against Candida tropicalis AAHB 73 stationary-phase planktonic cell assessed as cell killing after 24 hrs; type: functional, organism-based; procedure, shortened: as §1
# Pichia kudriavzevii [10] = assay: Antifungal activity against Candida krusei Glasgow stationary-phase planktonic cell assessed as cell killing after 24 hrs; type: functional, organism-based; procedure, shortened: as §1
# Candida parapsilosis [11] = assay: Antifungal activity against Candida parapsilosis AAHB 4479 stationary-phase planktonic cell assessed as cell killing after 24 hrs; type: functional, organism-based; procedure, shortened: as §1
# Pichia kudriavzevii [12] = assay: Antifungal activity against Candida krusei Glasgow Biofilm assessed as resistant isolates after 24 hrs; type: functional; procedure, shortened: as §2
# Candida parapsilosis [13] = assay: Antifungal activity against Candida parapsilosis AAHB 4479 Biofilm assessed as resistant isolates after 24 hrs; type: functional; procedure, shortened: as §2
# Candida albicans [14] = assay: Antifungal activity against Candida albicans GDH 2346 stationary phase planktonic cell assessed as cell killing at 5 ug/ml after 24 hrs; type: functional, organism-based; procedure, shortened: as §1
# Candida albicans [15] = assay: Antifungal activity against Candida albicans SC5314 exponential/stationary phase planktonic cell assessed as cell killing at 100 ug/ml after 24 hrs; type: functional, organism-based; procedure, shortened: as §1
# Candida albicans [16] = assay: Antifungal activity against Candida albicans SC5314 exponential/stationary phase planktonic cell assessed as persisters at 100 ug/ml after 24 hrs; type: functional, organism-based; procedure, shortened: as §1
structure (smiles),measurement,setting,value
C[C@@H]1[C@H](O)[C@@H](C)/C=C/C=C/C=C/C=C/C=C/C=C/C=C/[C@H](O[C@@H]2O[C@H](C)[C@@H](O)[C@H](N)[C@@H]2O)C[C@@H]2O[C@](O)(C[C@@H](O)C[C@@H](O)[C@H](O)CC[C@@H](O)C[C@@H](O)CC(=O)O[C@H]1C)C[C@H](O)[C@H]2C(=O)O [AMPHOTERICIN B],Activity,Candida albicans [1],Active
same,Activity,Candida albicans [2],0.01%
same,MIC,Candida albicans [3],1.3 µg/mL
same,Activity,Candida albicans [4],Active
same,Activity,Candida albicans [5],Active
same,Activity,Nakaseomyces glabratus,Active
same,Activity,Candida tropicalis [6],Active
same,Activity,Pichia kudriavzevii [7],Active
same,Activity,Candida parapsilosis [8],inactive
same,Activity,Candida tropicalis [9],inactive
same,Activity,Pichia kudriavzevii [10],inactive
same,Activity,Candida parapsilosis [11],inactive
same,Activity,Pichia kudriavzevii [12],0.001%
same,Activity,Candida parapsilosis [13],0.07%
same,Activity,Candida albicans [14],Active
same,Activity,Candida albicans [15],Active
same,Activity,Candida albicans [16],Active
